Calls of active or inactive are those of the source.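 How the source made its calls, unless noted: active means inhibition of the reporter signal at or above 50%; inactive means inhibition below 50%.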
What was measured:
[1] = inhibitors of TNFa-induced NFkB p65 translocation, primary screen, imaging, HUVEC, MLSMR starter and 10KST1 sets (AID 438;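 active means inhibition above 20% together with a positive visual image hit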;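 further: compound added about 3h40 before a 20 min TNFalpha stimulation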;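 on inhibition: signal is the nuclear over cytoplasmic p65 intensity ratio per well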); conditions: HUVEC TNFa-induced p65 nuclear translocation; cell count: measured here: nuclei count (cytotoxicity indicator), at 2.08 µM; inhibition: at 2 µM, stronger effect = higher value, 0% TNFa-plus-vehicle, 100% no-TNFa wells
[2] = inhibitors of mutant huntingtin aggregation, primary screen, imaging, exon1htt(103Q)mCFP cells, high-content imaging (AID 483;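 active means visual image review flags a hit and inhibition of aggregation exceeds 20%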;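 further: compound exposure lasted 3 days before fixation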;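 on nuclei count: percent of the per-plate median nuclei count of sample wells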); conditions: exon1htt(103Q)mCFP cell line, aggregate imaging, at 2 µM; inhibition of aggregation: stronger effect = higher value; nuclei count: measured here: cell count, toxicity
[3] = inhibitors of E-selectin induction by TNFa, primary screen, imaging, HUVEC, immunofluorescence, MLSMR starter and 10KST1 sets (AID 487;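 active means visually confirmed hit in the image check and inhibition above 20%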;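 on inhibition: signal is fraction of cell area covered by stained E-selectin grains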;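 on nuclei count: 100% = median nuclei count of all wells on the same plate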); conditions: HUVEC TNFalpha-induced E-selectin immunofluorescence imaging, at 2 µM; inhibition: stronger effect = higher value; nuclei count: measured here: cell number, toxicity
[4] = target: Voltage-gated potassium channel subunit beta-2 (Rattus norvegicus) (UniProt P62483); assay: KvBeta enzyme negative modulators, primary screen, biochemical, NADPH fluorescence (AID 622;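 active means fluorescence slope higher than the sample average by over 3 SD, cut at about -0.22 in these data, passing the limit was not always enough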;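 further: slope of raw intensity against log time taken from 70 to 1610 s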); conditions: recombinant KvBeta, 4-cyanobenzaldehyde reduction, at 10 µM, stronger effect = higher value
[5] = target: Voltage-gated potassium channel subunit beta-2 (Rattus norvegicus) (UniProt P62483); assay: KvBeta positive modulators, primary screen, biochemical, NADPH fluorescence (AID 623;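 active means NADPH fluorescence slope more negative than the mean of all samples by about 3 SD, 99.7% confidence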;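 further: fluorescence intensity change per second fitted from 20 to 320 s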); conditions: Recombinant KvBeta, NADPH fluorescence decrease slope, 10 min; at 10 µM; stronger effect = lower value
[6] = target: Muscarinic acetylcholine receptor M4 (Homo sapiens) (UniProt P08173); assay: compounds altering M4/GIRK thallium flux, either direction, primary screen, M4 allosteric agonist project, cell-based, HEK293 M4/GIRK, BTC-AM (AID 625;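 active means fluorescence slope after compound addition differing from the mean of all tested samples at 99.7% confidence, mostly higher but some lower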;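 further: thallium influx through GIRK channels coupled to M4 in HEK293 cells with BTC-AM dye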); conditions: at 10 µM, actives lie on both sides
How it was run: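 System: HEK293 cells with M4 receptor and GIRK channels | Incubation: Cells overnight at 37 °C, BTC-AM loading 1 h, reads 2 min total | Technique: Kinetic BTC-AM fluorescence sampled at 1 Hz, 10 s pre-addition baseline | Measure: Post-addition slope, 15–24 s, of baseline-normalized fluorescence | Control set: Carbachol positive, DMSO negative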

[7] = inhibitors of Sendai virus-induced IRF3 signaling, primary screen, TLR/RLR signaling modifier project, cell-based, Sendai virus stimulus, luciferase, 10K MLSCN set (AID 602276;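 active means inhibition at or above 50% at 10 µM; inactive means inhibition below 50%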;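 further: firefly luciferase from ISG56 promoter only with Renilla not read in this screen; 0% = Sendai virus plus DMSO and 100% = medium plus DMSO without virus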); conditions: HEK293 RL24 IRF3 luciferase reporter, at 10 µM, stronger effect = higher value
[8] = inhibitors of poly I:C-induced TLR3 signaling, primary screen, cell-based, poly I:C stimulus, luciferase, 10K MLSCN set (AID 602277); conditions: HEK293-TLR3 RL24 IRF3 luciferase reporter, at 10 µM, stronger effect = higher value

Chain of Muscarinic acetylcholine receptor M4 (Homo sapiens) (P08173 whole entry, looked up): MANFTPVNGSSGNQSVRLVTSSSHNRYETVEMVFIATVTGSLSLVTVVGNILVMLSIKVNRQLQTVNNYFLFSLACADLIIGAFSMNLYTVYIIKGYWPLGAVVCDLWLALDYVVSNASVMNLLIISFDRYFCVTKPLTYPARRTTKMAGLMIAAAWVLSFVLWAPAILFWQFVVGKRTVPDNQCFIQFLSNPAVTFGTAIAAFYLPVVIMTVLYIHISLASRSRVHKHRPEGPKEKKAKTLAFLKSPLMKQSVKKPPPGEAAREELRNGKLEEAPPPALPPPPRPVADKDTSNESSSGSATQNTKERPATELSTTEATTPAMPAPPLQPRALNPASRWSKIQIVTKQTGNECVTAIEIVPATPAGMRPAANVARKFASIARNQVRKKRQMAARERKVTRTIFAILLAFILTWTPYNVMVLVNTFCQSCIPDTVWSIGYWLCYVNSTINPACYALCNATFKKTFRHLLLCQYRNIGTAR
Chain of Voltage-gated potassium channel subunit beta-2 (Rattus norvegicus) (P62483 whole entry, looked up): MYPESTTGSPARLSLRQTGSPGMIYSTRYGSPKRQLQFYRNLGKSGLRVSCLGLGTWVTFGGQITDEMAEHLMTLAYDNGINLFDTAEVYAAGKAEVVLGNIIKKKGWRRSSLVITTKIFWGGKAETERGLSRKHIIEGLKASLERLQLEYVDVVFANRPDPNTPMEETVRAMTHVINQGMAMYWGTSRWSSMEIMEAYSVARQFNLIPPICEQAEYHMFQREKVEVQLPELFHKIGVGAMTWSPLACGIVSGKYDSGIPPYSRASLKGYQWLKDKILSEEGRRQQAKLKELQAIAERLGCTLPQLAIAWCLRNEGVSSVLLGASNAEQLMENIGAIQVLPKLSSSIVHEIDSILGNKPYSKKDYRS

| SMILES | cell count [1] | inhibition [1] | inhibition of aggregation [2] | nuclei count [2] | inhibition [3] | nuclei count [3] | fluorescence slope [4] | NADPH fluorescence slope [5] | fluorescence slope [6] | inhibition [7] | inhibition [8] |
| --- | --- | --- | --- | --- | --- | --- | --- | --- | --- | --- | --- |
| COc1ccc(/C(O)=C2/C(=O)C(=O)N(CC3CCCO3)C2c2cccc(OC)c2)cc1 (stereo not drawn) | 717 | 3.9% (inactive) | -15.3% (inactive) | 118% | 36.2% (inactive) | 97.6% | -0.429 (inactive) | -3.2e-05 (inactive) | 0.00604 (inactive) | 14.7% (inactive) | 21.1% (inactive) |
| Cc1ccc(OCC(=O)N2CCN(C(=O)CCC3CCCC3)CC2)cc1 | 319 | 0.5% (inactive) | -30.7% (inactive) | 84.9% | -1.5% (inactive) | 108% | -0.242 (inactive) | -1.9e-05 (inactive) | 0.00663 (inactive) | 12% (inactive) | 11.5% (inactive) |
| O=C(Cn1cccc1)N1CCN(C(c2ccccc2)c2ccccc2)CC1 | 337 | -8.9% (inactive) | -11.9% (inactive) | 110% | -52.8% (inactive) | 107% | -0.213 (inactive) | -1.1e-05 (inactive) | 0.00614 (inactive) | 13.3% (inactive) | 22% (inactive) |
| O=C(COc1ccc(S(=O)(=O)N2CCCC2)cc1Cl)NC1CC1 | 349 | 5.7% (inactive) | -1.8% (inactive) | 58.7% | 21.6% (inactive) | 98.3% | -0.232 (inactive) | -1.9e-05 (inactive) | 0.007 (inactive) | 15.4% (inactive) | 16.4% (inactive) |
| CS(=O)(=O)Nc1ccc(C(=O)NCc2ccc3c(c2)OCO3)cc1 | 409 | -5.7% (inactive) | 16.6% (inactive) | 66.5% | -42.6% (inactive) | 108% | -0.472 (inactive) | -1.7e-05 (inactive) | 0.00561 (inactive) | 9.26% (inactive) | 4.21% (inactive) |
| COC(=O)c1[nH]c(C)c(/C(O)=C2\C(=O)C(=O)N(CCN(C)C)C2c2ccccc2OC)c1C (stereo not drawn) | 472 | -8% (inactive) | 10.7% (inactive) | 106% | -33.4% (inactive) | 103% | -0.326 (inactive) | -1.8e-05 (inactive) | 0.00598 (inactive) | -8.53% (inactive) | 2.66% (inactive) |
| CCOC(=O)N1CCC(O)(c2cc(C)c(C)cc2C)CC1 | 494 | -1.1% (inactive) | -15.6% (inactive) | 93% | -16% (inactive) | 112% | -0.316 (inactive) | -2.5e-05 (inactive) | 0.00607 (inactive) | 16.2% (inactive) | -0.7% (inactive) |
| CCC(C)C(NC(=O)C1CCC(C)CC1)C(=O)NCc1cccnc1 (stereo not drawn) | 320 | -13.1% (inactive) | 1.5% (inactive) | 103% | 22.9% (inactive) | 102% | -0.325 (inactive) | -5.6e-05 (inactive) | 0.00576 (inactive) | 12.4% (inactive) | 4.61% (inactive) |

Reference: PubChem BioAssay
